{"data": "Measurements gathered from unrelated publications", "cell line": "T47D", "effect on": "cell growth or viability", "note": "Lines come from different studies, so protocols differ."}
{"Structure (SMILES)": "COc1ccc(C(=O)/C=C/c2cccc(Cl)c2)cc1S(N)(=O)=O", "method": "SRB", "time": "48 h", "quantity": "GI50", "value": "2100 nM"}
{"Structure (SMILES)": "CC/C(=C(\\c1ccc(O)cc1)c1ccc(OCCNC)cc1)c1ccccc1", "time": "5 days", "quantity": "IC50", "value": "4290 nM"}
{"Structure (SMILES)": "COc1ccc(-c2ccc(-c3ccc(C(=N)N)nc3)s2)cc1", "method": "SRB", "quantity": "GI50", "value": "1920 nM"}
{"Structure (SMILES)": "O=C1Nc2ccccc2C1=NNc1nnc2n1N=C(c1ccccc1)CS2", "method": "SRB", "concentration": "10 µM", "quantity": "inhibition", "value": "36%"}
{"Structure (SMILES)": "O=C1C[C@@H](c2ccc(O)cc2)Oc2cc(O)cc(O)c21", "method": "MTT", "time": "48 h", "quantity": "IC50", "value": "4170 nM"}
{"Structure (SMILES)": "CC[C@H](C)C(=O)O[C@H]1C[C@H](O)C=C2C=C[C@H](C)[C@H](CC[C@@H](O)C[C@@H](O)CC(=O)O)[C@H]21", "method": "SRB", "time": "72 h", "quantity": "IC50", "value": "133 µg/mL"}
{"Structure (SMILES)": "COc1cccc(Oc2ccccc2NC(=O)CNC(=O)c2cccc3ccccc23)c1", "method": "SRB", "time": "48 h", "quantity": "GI50", "value": "138 nM"}
{"Structure (SMILES)": "COc1ccc(-c2ccc(-c3ccc(C(=N)N)nc3)s2)cc1Cl", "method": "SRB", "quantity": "GI50", "value": "1990 nM"}
{"Structure (SMILES)": "CCCCCCCC(=O)NCC(=O)OC", "method": "MTT", "concentration": "10 µM", "time": "48 h", "quantity": "inhibition", "value": "23%"}
{"Structure (SMILES)": "COc1ccccc1/C=C/C(=O)c1ccc(OC)c(S(N)(=O)=O)c1", "method": "SRB", "concentration": "10 µM", "quantity": "inhibition", "value": "83%"}
{"Structure (SMILES)": "CC/C(=C(/c1ccc(OCCNC)cc1)c1ccc(B2OC(C)(C)C(C)(C)O2)cc1)c1ccccc1", "time": "5 days", "quantity": "IC50", "value": "8730 nM"}
